# According to the RNAGym collection of RNA variant scans (doi:10.1126/science.aae0568):
# This sample holds only a part of the variants without activity.
# B1: tRNA (parent)
# chain: GUUCCGUUGGCGUAAUGGUAACGCGUCUCCCUCCUAAGGAGAAGACUGCGGGUUCGAGUCCCGUACGGAACG
# Variants of: B1
# Assay: yeast fitness relative to wild type (ratio to wild type); higher = fitter; tRNA-Arg(CCU), competitive growth, 37 C, YPD
# Summary of the method: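 The tRNA-Arg(CCU) gene variants were made by chemical synthesis with a 3% per-site mutation rate at 69 sites and inserted at the native genomic locus of Saccharomyces cerevisiae. After pooling, the strains were competed in YPD at 37°C for 24 hours in six parallel replicates. Gene amplicons from the start population and each end population were read by 100-nucleotide paired-end sequencing, and Darwinian fitness relative to wild type was taken from genotype frequency changes. Genotypes needed ≥ 100 starting reads, and estimates < 0.5 were set to 0.5.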
row,Variant,yeast fitness
1,G6A U47A U64A,≤ 0.5
2,G6A G58A G68C,0.649
3,G6A U32C A37G C55A A65U G68C,≤ 0.5
4,G6C A14G G39C,≤ 0.5
5,G6C A20C C66G A70U,0.577
6,G6A G52C C66U,0.584
7,G6A U7A U26C C34G G63A,≤ 0.5
8,G6C A15U G23A C29U A43G,≤ 0.5
9,G6C C11U A65U,0.578
10,G6C C11G C22U A69C,≤ 0.5
11,G6C A20G A42U,0.63
12,G6C A15U G23C C31G G41C G48C G67C,≤ 0.5
13,G6C A15C A21C C34U A37U G56C U59G,≤ 0.5
14,G6A U8A A42U,≤ 0.5
15,G6C A15C C31U,≤ 0.5
16,G6C A15G C22A C29G A37C,≤ 0.5
17,G6A U16C C22U A37U C49A C62U,≤ 0.5
18,G6C A14C U54C A65U,0.637
19,G6A U8C A14C C61U,≤ 0.5
20,G6C A45C C55U A69C,≤ 0.5
21,G6A U8A G52A G56C,≤ 0.5
22,G6A G39A A65C,0.605
23,G6C C31A C33U C62U,≤ 0.5
24,G6A G41C A43G C49U,0.745

row,Variant,yeast fitness
1,G6C C46U C60A,0.644
2,G6C A37C G51A U53C,≤ 0.5
3,G6A G50A U53G A69G,≤ 0.5
4,G6C C11G A15U C31G C61G A69G,0.657
5,G6C A15G G51A,≤ 0.5
6,G6C C33A A40G A57U,≤ 0.5
7,G6C C27A,0.84
8,G6C C27U,0.933
9,G6C C27G,0.567
10,G6A U8C G23A A57C,≤ 0.5
11,G6C C33G A36C C49A G56A C60G A70U,≤ 0.5
12,G6C A14G A20C U64A G67A,0.562
13,G6A U8C U54C,0.552
14,G6C C11G A15G C66A,≤ 0.5
15,G6A U16C C34G G51A,≤ 0.5
16,G6C A43G,0.851
17,G6C C11U C24A,≤ 0.5
18,G6C C33A G56A U59A,≤ 0.5
19,G6C A14U A36G A40G C46A C62U,≤ 0.5
20,G6C C11U C31G A36G G48C G67C,≤ 0.5
21,G6C A21G,0.857
22,G6A G56A G67U,≤ 0.5
23,G6C C22A C31G G51A C66U,≤ 0.5
24,G6C C11G G41A A42C G50C A70G,≤ 0.5

row,Variant,yeast fitness
1,G6C C22A C31G A70C,≤ 0.5
2,G6A U28A,0.821
3,G6A U28G,0.886
4,G6A U28C,0.898
5,G6C C30A C34A A43C C62U,≤ 0.5
6,G6A U35G C55A,0.643
7,G6C A15U G23C C31G G41C G48C,0.574
8,G6C C24A A70C,≤ 0.5
9,G6A U8G A42U C61G,≤ 0.5
10,G6A U28A C31G U35A U47A U54A,≤ 0.5
11,G6C C30U C61G,≤ 0.5
12,G6C A42C C62G,≤ 0.5
13,G6C A14G A20C C66U,≤ 0.5
14,G6A U7A G38C,0.603
15,G6C C31U U35A C46G G48A C49U,≤ 0.5
16,G6C C33U A43G G58A C60U,0.554
17,G6C C11U U19C C22A U35C A69U,≤ 0.5
18,G6A U47A,0.692
19,G6A U47C,0.878
20,G6A U13G C62G,≤ 0.5
21,G6A U54G G58A,≤ 0.5
22,G6C A15G A21G G25A A40C C61A A65U,≤ 0.5
23,G6A U26A G48C,0.557
24,G6A U8C U19A C30A A45U G58C A69U,≤ 0.5

row,Variant,yeast fitness
1,G6C C11G C22U,0.606
2,G6C C11A G48C,0.627
3,G6C C22G U64A,≤ 0.5
4,G6A G39C C55G,≤ 0.5
5,G6C A14G U28A C46G U54C G68U,≤ 0.5
6,G6C C34G A45U G68C,≤ 0.5
7,G6C C24A C46G G52A,0.695
8,G6C C11U,0.872
9,G6C C11A,0.659
10,G6C C11U U19C G44C G68A,≤ 0.5
11,G6A U8G A36G,≤ 0.5
12,G6A G44A C46A G52A,0.629
13,G6A G48C C66U,0.769
14,G6C A15U U26A A57C,0.707
15,G6C A14G C49G G50A G58A,≤ 0.5
16,G6C C31G C46A G63C A65U,≤ 0.5
17,G6C C11G A15C G25C C27G C30G G38C C61G U64G,≤ 0.5
18,G6C C29G,0.723
19,G6C C27U G51U G67A,≤ 0.5
20,G6C A36G,0.875
21,G6C A36U,0.653
22,G6C A36C,0.53
23,G6A U13A A40G A42G A57C C66U,0.525
24,G6A U8C G12C C29G C30U A45U C62U A69U,0.823

row,Variant,yeast fitness
1,G6C A45C C46G C55U,≤ 0.5
2,G6A U32C C46G,0.694
3,G6A U59C C62U,0.543
4,G6A G51A C60G,≤ 0.5
5,G6A U19C C24U,0.744
6,G6C A20G C61G,≤ 0.5
7,G6A U26A A37C A57U,≤ 0.5
8,G6C A43U C61G C62A,0.618
9,G6C C11A C22A C29G,≤ 0.5
10,G6A U47G U54C,≤ 0.5
11,G6C C11A C34G C66A,≤ 0.5
12,G6C C31U U53C C62U,≤ 0.5
13,G6C A43G C49U C60A C62A,0.691
14,G6C C49U,0.965
15,G6C A36U A43G G48A C49U U53C,≤ 0.5
16,G6C A20C A40G A42U G58A G63A G67A,0.519
17,G6C A37C G58C U59C,≤ 0.5
18,G6C A42G,0.815
19,G6C A45U G50A,0.658
20,G6C A15C A21C C34U A37U A69U,≤ 0.5
21,G6C A42G C46A,0.695
22,G6A U26A A57C G67A A69U,≤ 0.5
23,G6C A14C G44C C62G,≤ 0.5
24,G6A G48A A65C,0.541

row,Variant,yeast fitness
1,G6C C11G A20G G48C A57G U59A C60A,≤ 0.5
2,G6C C24U G38C A40G A65G,≤ 0.5
3,G6A G50A A65U,≤ 0.5
4,G6C C33G G41C G56C G58A G63C A65U,≤ 0.5
5,G6C A14C C27U,0.539
6,G6C C27A G44A,0.629
7,G6A U32A A45U A69C,0.565
8,G6A U32C G44A C46A G52A C66U,0.567
9,G6C C27A A42C G52A G56A G63C,≤ 0.5
10,G6C C31A,0.808
11,G6C C31U,0.93
12,G6C A14G C46G C62U C66U,≤ 0.5
13,G6C C11A C34G A65G,≤ 0.5
14,G6C A21G G48A,0.977
15,G6A U13A A14G U32C A42U,≤ 0.5
16,G6A G50U,0.826
17,G6A G50A,0.841
18,G6A G50C,0.629
19,G6C C30U,0.784
20,G6C C30A,0.763
21,G6A G44A G51C C66U,≤ 0.5
22,G6C C29G C60A,≤ 0.5
23,G6A G41A C62U,0.619
24,G6A U8C C62U G67A,≤ 0.5

row,Variant,yeast fitness
1,G6C A45U,0.823
2,G6C C22A C46A C61G A69G,≤ 0.5
3,G6A U35C G44A G48C C55G A69U,≤ 0.5
4,G6C C11G U35A,≤ 0.5
5,G6C C31A G38A A65G,≤ 0.5
6,G6A U13A A37C,≤ 0.5
7,G6C A21U U26C,≤ 0.5
8,G6C A40U G56A,≤ 0.5
9,G6A U7C G41A A42C G50C A70G,0.593
10,G6A U8C A15G A20U A45U U64C,≤ 0.5
11,G6C A14C C29U C34G C46U A57G C66A G68C,≤ 0.5
12,G6C C34G G38A U64A,≤ 0.5
13,G6A U64C,0.874
14,G6C A14G,1
15,G6C A14C,0.596
16,G6C A14U,0.607
17,G6A U8C C34G,≤ 0.5
18,G6C C24G A57U,≤ 0.5
19,G6C C33G A40U C46U C49G A65G,0.624
20,G6A U7G C22G G50A,≤ 0.5
21,G6A U16A A43C G67C,≤ 0.5
22,G6C C11G A14U C22U G44A C55A,≤ 0.5
23,G6C A37G G44C A57U G68C,≤ 0.5
